{"data": "Assay results from different studies", "sample": "Caco-2", "note": "Lines come from different studies, so protocols differ."}
{"quantity": "Papp", "result": "0.54 ×10⁻⁶ cm/s", "Structure (SMILES)": "O=S1(=O)OC(c2ccc(O)cc2)(c2ccc(O)cc2)c2ccccc21"}
{"conditions": "20 µM, 2 h", "quantity": "Papp", "result": "18 ×10⁻⁶ cm/s", "Structure (SMILES)": "CNC(=O)c1ccccc1Nc1cc(Nc2ccc(N3CCOCC3)cc2OC)ncc1C(F)(F)F"}
{"conditions": "10 µM", "quantity": "Papp", "result": "5.2 ×10⁻⁶ cm/s", "Structure (SMILES)": "Cc1cc(-c2ccnc3[nH]cc(F)c23)cc(F)c1[C@@]1(O)[C@H](C)CN(C(=O)CN)C[C@@H]1C"}
{"quantity": "Papp", "result": "4.76 ×10⁻⁶ cm/s", "Structure (SMILES)": "O=C(Nc1ccc(OC(F)(F)F)cc1)N[C@H]1CC[C@H](Oc2ccc(C(=O)O)cc2)CC1"}
{"conditions": "100 µg/mL, 2 h", "quantity": "Papp B→A", "result": "4.98 ×10⁻⁶ cm/s", "Structure (SMILES)": "O=c1c(-c2ccc(O)cc2)coc2cc(O)ccc12"}
{"conditions": "10 µM", "quantity": "Papp", "result": "14.8 ×10⁻⁶ cm/s", "Structure (SMILES)": "Cc1cc(-c2ccnc3[nH]cc(F)c23)cc(F)c1[C@@]1(O)[C@H](C)CN(C2CCS(=O)(=O)CC2)C[C@@H]1C"}
{"conditions": "100 µg/mL, 2 h", "quantity": "Papp B→A", "result": "8.96 ×10⁻⁶ cm/s", "Structure (SMILES)": "COc1ccc(CCC(=O)c2c(O)cc(O[C@@H]3O[C@H](CO)[C@@H](O)[C@H](O)[C@H]3O[C@@H]3O[C@@H](C)[C@H](O)[C@@H](O)[C@H]3O)cc2O)cc1O"}
{"conditions": "10 µM, 2 h", "quantity": "Papp", "result": "8.1 ×10⁻⁶ cm/s", "Structure (SMILES)": "O=C1CCC(N2Cc3cc(C4CCN(Cc5ccccc5)CC4)ccc3C2=O)C(=O)N1 (stereo not drawn)"}
{"conditions": "50 µg/mL", "quantity": "Papp A→B", "result": "0.228 ×10⁻⁶ cm/s", "Structure (SMILES)": "C[C@@H]1O[C@@H](OC[C@H]2O[C@@H](Oc3c(-c4ccc(O)c(O)c4)oc4cc(O)cc(O)c4c3=O)[C@H](O)[C@@H](O)[C@@H]2O)[C@H](O)[C@H](O)[C@H]1O"}
{"conditions": "1 µM", "quantity": "Papp B→A", "result": "20.7 ×10⁻⁶ cm/s", "Structure (SMILES)": "Cc1cc(C)c(CNC(=O)c2cc(Cl)c3c(c2C)O[C@@](C)([C@H]2CC[C@H](N(C)C)CC2)O3)c(=O)[nH]1"}
{"conditions": "200 µg/mL", "quantity": "Papp A→B", "result": "0.322 ×10⁻⁶ cm/s", "Structure (SMILES)": "O=c1cc(-c2ccc(O)cc2)oc2c([C@@H]3O[C@H](CO)[C@@H](O)[C@H](O)[C@H]3O)c(O)cc(O)c12"}
{"conditions": "100 µg/mL, 2 h", "quantity": "Papp B→A", "result": "35.1 ×10⁻⁶ cm/s", "Structure (SMILES)": "COc1ccc(-c2cc(=O)c3c(O)cc(O[C@@H]4O[C@H](CO[C@@H]5O[C@@H](C)[C@H](O)[C@@H](O)[C@H]5O)[C@@H](O)[C@H](O)[C@H]4O)cc3o2)cc1O"}
